Laboratory results reported in ChEMBL document CHEMBL2176995, “An oral sphingosine 1-phosphate receptor 1 (S1P(1)) antagonist prodrug with efficacy in vivo: discovery, synthesis, and evaluation” (J Med Chem, 2012).
Converted amounts (≈) assume the structure as drawn. Blank lines part the entries; values can stand above or below the molecule they belong to. The source made the active and inactive calls. The calls are words filed in the database; no cut-off is given here.

Key:
Rattus norvegicus [1] = assay: Reduction in peripheral blood lymphocytes in Lewis rat assessed as remaining circulating lymphocytes level at 100 mg/kg, po administered as single dose measured 14 hrs post dose by automated hematology analyzer; assay type: functional
Procedure, shortened: (§1)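 Male Lewis rats receive a single oral dose of compound or vehicle, freshly made in 30% PEG200/buffer. Blood (<200 μL) is drawn by sublingual puncture under isoflurane 5% v/v at baseline and later time points. Lymphocytes are counted on an automated hematology analyzer, and each animal's change is expressed as percent of its own pre-treatment baseline.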

[2] = Solubility in pH 6.8 buffer; assay type: physicochemical
Rattus norvegicus [3] = assay: Reduction in peripheral blood lymphocytes in Lewis rat assessed as remaining circulating lymphocytes level at 30 mg/kg, po administered as single dose measured 14 hrs post dose by automated hematology analyzer; assay type: functional; procedure, shortened: as §1
Rattus norvegicus [4] = assay: Reduction in peripheral blood lymphocytes in Lewis rat assessed as remaining circulating lymphocytes level at 100 mg/kg, po administered as single dose measured 24 hrs post dose by automated hematology analyzer; assay type: functional; procedure, shortened: as §1
Rattus norvegicus [5] = assay: Increase in allograft survival in stringent Dark Agouti to Lewis rat heterotopic vascular heart allotransplantation model assessed as allograft mean survival time at 10 mg/kg, po bid (reference value: 6 days); assay type: functional
Procedure, shortened: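 Hearts from DA donors were transplanted into Lewis recipients, with dosing starting 3 days pre-transplant. The PKC inhibitor was given po b.i.d., mixed in D-glucose and dissolved in PEG400, distilled water and 0.1 M aqueous HCl. Vehicle controls were dosed po b.i.d. Endpoint was graft survival to rejection or predefined termination, reported as median days. Histology used H&E and trichrome with acute rejection scoring.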

[6] = target: T1, Sphingosine 1-phosphate receptor 1 (Homo sapiens, UniProt P21453); assay: Antagonist activity at human S1P1R receptor expressed in CHO cell membranes by [35S]GTPgamma binding assay; assay type: functional
T1 sequence (P21453 whole entry): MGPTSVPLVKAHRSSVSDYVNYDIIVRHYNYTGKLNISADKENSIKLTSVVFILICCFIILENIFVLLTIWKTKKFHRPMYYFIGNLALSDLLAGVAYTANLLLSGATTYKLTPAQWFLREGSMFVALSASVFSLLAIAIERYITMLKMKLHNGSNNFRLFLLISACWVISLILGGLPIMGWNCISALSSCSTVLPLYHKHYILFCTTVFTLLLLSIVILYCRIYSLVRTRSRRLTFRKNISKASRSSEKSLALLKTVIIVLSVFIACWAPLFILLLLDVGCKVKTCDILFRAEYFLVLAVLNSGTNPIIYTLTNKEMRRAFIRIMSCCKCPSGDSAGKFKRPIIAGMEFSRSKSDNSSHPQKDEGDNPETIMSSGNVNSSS
Procedure, shortened: (§2)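 Membranes from CHO clones stably expressing human S1P1 (1−5 μg/well), with S1P2–S1P5 handled comparably. Compound preincubated 15 min, then S1P (4 nM final) and GTPγ³⁵S (0.2 nM final) added. Shaken 120 min at room temperature, then SPA counting. Eight concentrations in duplicate; IC₅₀ from curve fit, mean of ≥3 determinations ± SEM.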

Rattus norvegicus [7] = assay: Reduction in peripheral blood lymphocytes in Lewis rat assessed as remaining circulating lymphocytes level at 100 mg/kg, po administered as single dose measured 8 hrs post dose by automated hematology analyzer; assay type: functional; procedure, shortened: as §1
[8] = target: T2, Sphingosine 1-phosphate receptor 2 (Homo sapiens, UniProt O95136); assay: Antagonist activity at human S1P2R receptor expressed in CHO cell membranes by [35S]GTPgamma binding assay; assay type: functional; procedure, shortened: as §2
T2 sequence (O95136 whole entry): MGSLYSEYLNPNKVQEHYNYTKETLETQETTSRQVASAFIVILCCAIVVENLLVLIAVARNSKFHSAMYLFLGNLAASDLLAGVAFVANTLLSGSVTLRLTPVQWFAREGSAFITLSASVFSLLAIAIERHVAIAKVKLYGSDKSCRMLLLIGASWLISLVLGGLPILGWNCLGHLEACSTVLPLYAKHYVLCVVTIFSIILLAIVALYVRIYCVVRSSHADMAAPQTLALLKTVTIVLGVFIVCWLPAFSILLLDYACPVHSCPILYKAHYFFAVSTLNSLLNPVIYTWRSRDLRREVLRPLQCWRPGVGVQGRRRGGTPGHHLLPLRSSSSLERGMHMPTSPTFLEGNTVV

[9] = target: T2, Sphingosine 1-phosphate receptor 2; assay: Agonist activity at human S1P2R receptor expressed in CHO cell membranes by [35S]GTPgamma binding assay; assay type: functional
[10] = target: T3, Sphingosine 1-phosphate receptor 3 (Homo sapiens, UniProt Q99500); assay: Agonist activity at human S1P3R receptor expressed in CHO cell membranes by [35S]GTPgamma binding assay; assay type: functional
T3 sequence (Q99500 whole entry): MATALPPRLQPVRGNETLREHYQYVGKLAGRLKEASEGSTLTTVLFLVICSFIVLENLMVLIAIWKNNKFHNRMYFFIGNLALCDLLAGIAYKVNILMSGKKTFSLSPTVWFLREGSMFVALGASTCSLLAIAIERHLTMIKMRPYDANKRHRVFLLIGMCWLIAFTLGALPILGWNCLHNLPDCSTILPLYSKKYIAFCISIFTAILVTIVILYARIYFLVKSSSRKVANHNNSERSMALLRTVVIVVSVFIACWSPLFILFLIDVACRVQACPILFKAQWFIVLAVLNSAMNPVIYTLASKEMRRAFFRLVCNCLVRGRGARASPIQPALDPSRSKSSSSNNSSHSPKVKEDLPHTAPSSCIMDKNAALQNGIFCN

[11] = target: T1, Sphingosine 1-phosphate receptor 1; assay: Agonist activity at human S1P1R receptor expressed in CHO cell membranes by [35S]GTPgamma binding assay; assay type: functional
[12] = target: T4, Sphingosine 1-phosphate receptor 4 (Homo sapiens, UniProt O95977); assay: Antagonist activity at human S1P4R receptor expressed in CHO cell membranes by [35S]GTPgamma binding assay; assay type: functional; procedure, shortened: as §2
T4 sequence (O95977 whole entry): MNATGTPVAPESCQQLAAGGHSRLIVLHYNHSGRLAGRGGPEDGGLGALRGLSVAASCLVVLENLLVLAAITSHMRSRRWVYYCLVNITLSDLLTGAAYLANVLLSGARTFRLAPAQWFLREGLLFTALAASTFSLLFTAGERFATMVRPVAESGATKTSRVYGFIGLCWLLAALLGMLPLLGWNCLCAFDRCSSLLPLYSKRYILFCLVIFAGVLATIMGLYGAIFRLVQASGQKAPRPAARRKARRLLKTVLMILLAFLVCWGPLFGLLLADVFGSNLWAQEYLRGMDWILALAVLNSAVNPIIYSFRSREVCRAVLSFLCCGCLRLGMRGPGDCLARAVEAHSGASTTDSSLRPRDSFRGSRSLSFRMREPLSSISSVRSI

[13] = target: T4, Sphingosine 1-phosphate receptor 4; assay: Agonist activity at human S1P4R receptor expressed in CHO cell membranes by [35S]GTPgamma binding assay; assay type: functional
[14] = target: T5, Sphingosine 1-phosphate receptor 5 (Homo sapiens, UniProt Q9H228); assay: Agonist activity at human S1P5R receptor expressed in CHO cell membranes by [35S]GTPgamma binding assay; assay type: functional
T5 sequence (Q9H228 whole entry): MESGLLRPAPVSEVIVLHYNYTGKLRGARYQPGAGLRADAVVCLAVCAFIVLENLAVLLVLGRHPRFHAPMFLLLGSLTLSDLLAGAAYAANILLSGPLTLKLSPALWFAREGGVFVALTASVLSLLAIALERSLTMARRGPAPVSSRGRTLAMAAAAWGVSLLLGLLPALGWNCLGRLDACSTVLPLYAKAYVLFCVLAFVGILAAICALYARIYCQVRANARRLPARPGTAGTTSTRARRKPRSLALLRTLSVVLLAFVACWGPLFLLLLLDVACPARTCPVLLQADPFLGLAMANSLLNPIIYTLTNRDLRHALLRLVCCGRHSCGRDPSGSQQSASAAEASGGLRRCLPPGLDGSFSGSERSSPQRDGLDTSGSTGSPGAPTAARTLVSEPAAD

[15] = target: T1, Sphingosine 1-phosphate receptor 1; assay: Competitive binding affinity to human S1P1R receptor expressed in CHO cell membranes by Schild plot analysis
[16] = target: T5, Sphingosine 1-phosphate receptor 5; assay: Antagonist activity at human S1P5R receptor expressed in CHO cell membranes by [35S]GTPgamma binding assay; assay type: functional; procedure, shortened: as §2
[17] = target: T3, Sphingosine 1-phosphate receptor 3; assay: Antagonist activity at human S1P3R receptor expressed in CHO cell membranes by [35S]GTPgamma binding assay; assay type: functional; procedure, shortened: as §2
Rattus norvegicus [18] = assay: Increase in allograft survival in stringent Dark Agouti to Lewis rat heterotopic vascular heart allotransplantation model assessed as allograft mean survival time at 0.3 mg/kg, po qd (reference value: 6 days); assay type: functional
Rattus norvegicus [19] = assay: Increase in allograft survival in stringent Dark Agouti to Lewis rat heterotopic vascular heart allotransplantation model assessed as allograft mean survival time at 0.1 mg/kg, po qd co-treated with 10 mg/kg, po bid sotrastaurin; assay type: functional
Rattus norvegicus [20] = assay: Increase in allograft survival in stringent Dark Agouti to Lewis rat heterotopic vascular heart allotransplantation model assessed as allograft mean survival time at 0.1 mg/kg, po qd co-treated with 0.3 mg/kg, qd everolimus; assay type: functional
Rattus norvegicus [21] = assay: Reduction in peripheral blood lymphocytes in Lewis rat assessed as remaining circulating lymphocytes level at 100 mg/kg, po administered as single dose measured 12 hrs post dose by automated hematology analyzer; assay type: functional; procedure, shortened: as §1
Rattus norvegicus [22] = assay: Reduction in peripheral blood lymphocytes in Lewis rat assessed as remaining circulating lymphocytes level at 30 mg/kg, po administered as single dose measured 24 hrs post dose by automated hematology analyzer; assay type: functional; procedure, shortened: as §1
Rattus norvegicus [23] = assay: Reduction in peripheral blood lymphocytes in Lewis rat assessed as remaining circulating lymphocytes level at 100 mg/kg, po administered as single dose measured 14 to 48 hrs post dose by automated hematology analyzer

solubility [2]: < 4 µM
Compound: COC(=O)[C@H](CN(C)C)N(C)C(=O)c1c(C)cc(-c2cccc(NS(=O)(=O)c3cc(C)c(Cl)cc3C)c2)cc1C
Activity (Rattus norvegicus [1]): 37%

solubility [2]: < 4 µM
Compound: COC(=O)[C@H](C)N(C)C(=O)c1c(C)cc(-c2cccc(NS(=O)(=O)c3cc(C)c(Cl)cc3C)c2)cc1C
Activity (Rattus norvegicus [1]): 21%

IC50 [6]: 20 nM
Compound: Cc1cc(S(=O)(=O)Nc2cccc(-c3cc(C)c(C(=O)N(C)[C@H](CCN(C)C)C(=O)O)c(C)c3)c2)c(C)cc1Cl

IC50 [6]: 8.4 nM
Compound: Cc1cc(S(=O)(=O)Nc2cccc(-c3cc(C)c(C(=O)N(C)[C@@H](CN(C)C)C(=O)O)c(C)c3)c2)c(C)cc1Cl

IC50 [8]: > 10000 nM
EC50 [9]: > 10000 nM
EC50 [10]: > 10000 nM
EC50 [11]: > 10000 nM
IC50 [6]: 3.4 nM
IC50 [12]: > 10000 nM
EC50 [13]: 1200 nM
EC50 [14]: > 10000 nM
Kd [15]: 0.67 nM
IC50 [16]: 978 nM
IC50 [17]: 802 nM
Compound: Cc1cc(S(=O)(=O)Nc2cccc(-c3cc(C)c(C(=O)N(C)[C@@H](CCN(C)C)C(=O)O)c(C)c3)c2)c(C)cc1Cl

solubility [2]: < 4 µM
Compound: CCOC(=O)[C@H](CCN(C)C)N(C)C(=O)c1c(C)cc(-c2cccc(NS(=O)(=O)c3cc(C)c(Cl)cc3C)c2)cc1C
Activity (Rattus norvegicus [22]): 48%
Activity (Rattus norvegicus [3]): 28%

solubility [2]: 15 µM (≈ 9 µg/mL)
Compound: Cc1cc(S(=O)(=O)Nc2cccc(-c3cc(C)c(C(=O)N(C)[C@@H](C)C(=O)OCCN(C)C)c(C)c3)c2)c(C)cc1Cl
Activity (Rattus norvegicus [22]): 49%
Activity (Rattus norvegicus [3]): 25%

More lines, now with the values behind:

Compound: COC(=O)[C@@H](CCN(C)C)N(C)C(=O)c1c(C)cc(-c2cccc(NS(=O)(=O)c3cc(C)c(Cl)cc3C)c2)cc1C
Activity (Rattus norvegicus [3]): 67%

Compound: COC(=O)[C@H](CCN(C)C)NC(=O)c1c(C)cc(-c2cccc(NS(=O)(=O)c3cc(C)c(Cl)cc3C)c2)cc1C
Activity (Rattus norvegicus [1]): 15%
Activity (Rattus norvegicus [4]): 24%

Compound: CN1CCN(c2nc(C3=C(c4c[nH]c5ccccc45)C(=O)NC3=O)c3ccccc3n2)CC1 [SOTRASTAURIN]
MST (Rattus norvegicus [5]): 7 days

Compound: Cc1cc(S(=O)(=O)Nc2cccc(-c3cc(C)c(C(=O)N[C@@H](C)C(=O)O)c(C)c3)c2)c(C)cc1Cl
IC50 [6]: 2.6 nM
Activity (Rattus norvegicus [7]): 20%

Compound: COC(=O)[C@H](C)NC(=O)c1c(C)cc(-c2cccc(NS(=O)(=O)c3cc(C)c(Cl)cc3C)c2)cc1C
Activity (Rattus norvegicus [1]): 24%

Compound: Cc1cc(S(=O)(=O)Nc2cccc(-c3cc(C)c(C(=O)N[C@@H](CCN)C(=O)O)c(C)c3)c2)c(C)cc1Cl
IC50 [6]: 2.1 nM

Compound: CO[C@H]1C[C@@H]2CC[C@@H](C)[C@@](O)(O2)C(=O)C(=O)N2CCCC[C@H]2C(=O)O[C@H]([C@H](C)C[C@@H]2CC[C@@H](OCCO)[C@H](OC)C2)CC(=O)[C@H](C)/C=C(\C)[C@@H](O)[C@@H](OC)C(=O)[C@H](C)C[C@H](C)/C=C/C=C/C=C/1C [EVEROLIMUS]
MST (Rattus norvegicus [18]): 7 days

Compound: CCCCCCCCc1ccc(CCC(N)(CO)CO)cc1 [FINGOLIMOD]
MST (Rattus norvegicus [19]): >68.5 days
MST (Rattus norvegicus [20]): 38 days

Compound: COC(=O)[C@H](CCN)NC(=O)c1c(C)cc(-c2cccc(NS(=O)(=O)c3cc(C)c(Cl)cc3C)c2)cc1C
Activity (Rattus norvegicus [1]): 76%

Compound: Cc1cc(S(=O)(=O)Nc2cccc(-c3cc(C)c(C(=O)N(C)[C@@H](C)C(=O)O)c(C)c3)c2)c(C)cc1Cl
IC50 [6]: 6.1 nM
Activity (Rattus norvegicus [21]): 19%

Compound: Cc1cc(S(=O)(=O)Nc2cccc(-c3cc(C)c(C(=O)N[C@@H](CCN(C)C)C(=O)O)c(C)c3)c2)c(C)cc1Cl
IC50 [6]: 12 nM

Compound: Cc1cc(S(=O)(=O)Nc2cccc(-c3cc(C)c(C(=O)N[C@H]4CCNC4=O)c(C)c3)c2)c(C)cc1Cl
Activity (Rattus norvegicus [23]): inactive
